Data: publication PMC12316956 (Scientific Reports, 2025)
Where two headings read alike, the source gives them in different places. Each block holds one compound with its values, some of them ahead of it.

How the values were obtained:
[1] = humans; cited from earlier work
PC-9 cells = details: PC-9 lung cancer cell line; cited from earlier work
[2] = 80% T>IC50, 5 mg/kg, single oral, rats
A549 = A549 lung cancer cell line; cited from earlier work
prostaglandin E2 (PGE2) = details: read-out: IC50 for PGE2; in vitro; ref Park et al.[47]; cited from earlier work
nitric oxide (NO) = details: read-out: IC50 for NO; in vitro; ref Park et al.[47]; cited from earlier work
[3] = assay type: in vivo, Sprague Dawley rats; details: for accumulation factor: rats
Summary of the method: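 Male SD rats (n = 5/group) were 7 wk old for the single dose, 6 wk for 2 wks, and 4 wk for 4 or 8 wks. They received KRG in PBS, 2 g/kg/day PO. Tail-vein blood was drawn 0–96 h after the last dose and spun 13,700 x g for 15 min; plasma was stored at −80 °C. Rb1, Rd and compound K were measured by LC-MS/MS with berberine as internal standard. Non-compartmental analysis was used; Tmax is reported as median (range).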

[4] = Pharmacokinetic study 2: oral compound K, single or 4 wks, in rats; assay type: in vivo, Sprague Dawley rats; details: AUC 4 wks / AUC single
Summary of the method: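 Male SD rats (n = 5/group; 7 wk old for single dosing, 4 wk for 4 wks) got test compound in PBS by oral gavage at 5 or 10 mg/kg/day, single dose or 4 wks. Tail-vein plasma was sampled 0–24 h and assayed by LC-MS/MS. One-compartment model; AUC by trapezoids; Tmax as median (range). Accumulation factor = AUC(0−t) repeated / AUC(0−t) single at the same dose.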

[5] = rats, same dose level; cited from earlier work
[6] = male, Sprague-Dawley, rat, plasma, po, 2 g/kg
[7] = KRG 2 g/kg oral, 2 wks vs single (AUC ratio)

SMILES: CC(C)=CCC[C@](C)(O[C@@H]1O[C@H](CO)[C@@H](O)[C@H](O)[C@H]1O)[C@H]1CC[C@]2(C)[C@@H]1[C@H](O)C[C@@H]1[C@@]3(C)CC[C@H](O)C(C)(C)[C@@H]3CC[C@]12C [Compound K, compound K]
time of appearance in plasma after consuming ginseng lacking compound K [1]: 8 h
in vitro IC50, antitumor activity (PC-9 cells): 14.46 µg/mL
Calculated dosing interval ([2]; NO (IC50 12 µM)): ~7 h
Calculated dosing interval ([2]; PGE2 (IC50 4 µM)): ~18 h
in vitro IC50, antitumor activity (A549): 16.11 µg/mL
IC50 (prostaglandin E2 (PGE2)): 4 µM
IC50 (nitric oxide (NO)): 12 µM
Cmax ([3]; rat plasma, KRG 2 g/kg oral, 4 wks): 2.9 ng/mL
Cmax ([3]; rat plasma, KRG 2 g/kg oral, 8 wks): 2.3 ng/mL
accumulation factor ([4]; compound K oral 5 mg/kg): 4
accumulation factor ([4]; compound K oral 10 mg/kg): 7
oral bioavailability [5]: 4%

Cmax [3, 6]: 23.9 ng/mL
Cmax at 8 wks [3, 6]: 68.3 ng/mL
accumulation factor [3, 7]: approximately 3
SMILES: CC(C)=CCC[C@](C)(O[C@@H]1O[C@H](CO[C@@H]2O[C@H](CO)[C@@H](O)[C@H](O)[C@H]2O)[C@@H](O)[C@H](O)[C@H]1O)[C@H]1CC[C@]2(C)[C@@H]1[C@H](O)C[C@@H]1[C@@]3(C)CC[C@H](O[C@@H]4O[C@H](CO)[C@@H](O)[C@H](O)[C@H]4O[C@@H]4O[C@H](CO)[C@@H](O)[C@H](O)[C@H]4O)C(C)(C)[C@@H]3CC[C@]12C [Rb1, ginsenoside Rb1]
time within which excreted in the urine [1]: ≤ 3 h

SMILES: CC(C)=CCC[C@](C)(O[C@@H]1O[C@H](CO[C@@H]2O[C@@H](CO)[C@H](O)[C@H]2O)[C@@H](O)[C@H](O)[C@H]1O)[C@H]1CC[C@]2(C)[C@@H]1[C@H](O)C[C@@H]1[C@@]3(C)CC[C@H](O[C@@H]4O[C@H](CO)[C@@H](O)[C@H](O)[C@H]4O[C@@H]4O[C@H](CO)[C@@H](O)[C@H](O)[C@H]4O)C(C)(C)[C@@H]3CC[C@]12C [Rc, ginsenoside Rc]
time within which excreted in the urine [1]: ≤ 3 h

Cmax [3, 6]: 8.5 ng/mL
accumulation factor [3, 7]: 2.2
accumulation factor ([3]; KRG 2 g/kg oral, 8 wks vs single (AUC ratio)): 5
SMILES: CC(C)=CCC[C@](C)(O[C@@H]1O[C@H](CO)[C@@H](O)[C@H](O)[C@H]1O)[C@H]1CC[C@]2(C)[C@@H]1[C@H](O)C[C@@H]1[C@@]3(C)CC[C@H](O[C@@H]4O[C@H](CO)[C@@H](O)[C@H](O)[C@H]4O[C@@H]4O[C@H](CO)[C@@H](O)[C@H](O)[C@H]4O)C(C)(C)[C@@H]3CC[C@]12C [Rd, ginsenoside Rd]
time within which excreted in the urine [1]: ≤ 3 h

SMILES: CC(C)=CCC[C@](C)(O[C@@H]1O[C@H](CO)[C@@H](O)[C@H](O)[C@H]1O)[C@H]1CC[C@]2(C)[C@@H]1[C@H](O)C[C@@H]1[C@@]3(C)CC[C@H](O)C(C)(C)[C@@H]3[C@@H](O[C@@H]3O[C@H](CO)[C@@H](O)[C@H](O)[C@H]3O)C[C@]12C [Rg1, ginsenoside Rg1]
time within which excreted in the urine [1]: ≤ 3 h
